From ChEMBL document CHEMBL4513216, “Probing the Open Global Health Chemical Diversity Library for Multistage-Active Starting Points for Next-Generation Antimalarials” (ACS Infect Dis, 2020)

Experiment: Toxicity liver stage against HepG2, at 10uM
Assay type: cell-based
Set-up: test concentration 10 uM, cell line HepG2-A16-CD81EGFP
Details: human, HepG2-A16-CD81EGFP cells; read-out: INHIBITION
Summary of the method: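 Uninfected HepG2-A16-CD81EGFP cells, 3 × 10^3 per well, 1536-well, plated on prespotted compound at 10 μM final, parasite-free screening media added to match infected plates; puromycin 10 μM positive, DMSO 0.5% negative; run in parallel with 48 h PbLuc assay at 37 °C, 5% CO2; viability by CellTiter-Glo luminescence, normalized to controls.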

SMILES	cytotoxicity at 10 µM [%]
CCc1sc(C(=O)N2CCC(Nc3ccc(C)nn3)CC2)cc1C	1.86
CCN(CCNC(=O)C1CCCN(C(C)=O)C1)c1ccccc1C (centres undefined)	4.87
CCCc1nnc(NCCn2nc(C)c(Cl)c2C)o1	1.89
CCc1nccn1CCC(=O)N1C[C@@H]2CC[C@H]1CN(C(=O)N(C)C)C2	-14.4
CCN1CC2(CCC1=O)CCN(Cc1cc(F)ccc1Cl)CC2	6.58
COc1ccccc1C1(O)CCCN(C(=O)c2csc(C(C)=O)c2)C1 (centres undefined)	-1.41
Cc1ccc(C(=O)NCC2CCN(Cc3ccccc3C#N)C2)cn1 (centres undefined)	1.48
Cc1ccc(OCC(=O)NCC(C)C)nc1	-18.3
CCc1nnc2n1CCN(Cc1csc(-c3cnn(C)c3)n1)C2	18.4
O=C(NC1CC1)C(c1ccccc1)N1CCN(Cc2ccc(Cl)s2)CC1 (centres undefined)	4.46
CC(NC(=O)N(C)Cc1ccc2c(c1)OCCO2)c1nncn1C (centres undefined)	-2.25
CCC(C)(C)n1nnnc1C(c1cccs1)N1CCCCC1 (centres undefined)	2.09
COc1ccc(Cc2ncc3c(n2)CN(C(=O)CO)C3)cc1	0.624
COC(=O)C(NC(=O)c1ccc(N(C)C)nc1)c1ccccc1 (centres undefined)	4.15
CCn1nc(C)c2nc(C(C)C)nc(NCC(C)C)c21	15.5
Fc1ccccc1Oc1nccnc1C1CCN(C2CCOCC2)CC1	13.9
Cn1ccnc1CN1CCC2(COCCN(Cc3ccsc3)C2)C1 (centres undefined)	-9.81
Cc1ccc(CN2CCn3cc(CNC(=O)c4cnn(C)c4)nc3C2)s1	1.13
Cc1cc(CNC(=O)N2CCN(C(C)c3cccnc3)CC2)c(C)o1 (centres undefined)	-8.54
CN(CCc1ccccc1)Cc1c(C2CCNCC2)[nH]c2ncccc12	55.5
CCS(=O)(=O)N1CCC2(CC1)CC[C@@]1(C(=O)NC)CN(C(C)=O)C[C@@H]21	6.1
CNc1nc(CNC(=O)Nc2cccc(-c3ncc(C)o3)c2)cs1	-7.57

SMILES	cytotoxicity at 10 µM [%]
c1cc2c(cc1CN1C[C@@H]3COC[C@@H](N4CCCC4)[C@@H]3C1)OCO2	4.62
CC(C)C1CN(c2ncccn2)CCC(=O)N1CC1CC1 (centres undefined)	0.0666
Cc1csc(C2(NCc3csc(C4CC4)n3)CCCC2)n1	4.32
CN(C)c1ccc(CNc2cncc(-n3cccn3)n2)cc1	-7.31
Cc1cc(C)n(CC2CCCCN2C(=O)c2ccc(C(N)=O)cc2)n1 (centres undefined)	3.09
Cc1cnn(CC2CCCN2C(=O)CCCc2nc(C)no2)c1 (centres undefined)	2.86
COc1ccccc1C(=O)N1CC(=O)N(CC(C)C)CC(O)C1 (centres undefined)	4.37
Cc1cc(C)c2c(OCC(=O)N(C)CC(=O)NC(C)C)nn(C)c2n1	1.28
O=C1CC2(CCCCN2C(=O)c2ccncc2)CN1CC1CC1 (centres undefined)	2.17
Cc1ccc(N2CCC(C(=O)NC3CCc4nccn4C3)CC2)nc1 (centres undefined)	-7.39
COCc1ncc(CN2CCC(Oc3ccc(OC)cc3)CC2)cn1	-5.72
Cc1nc2ncnn2c(C)c1CCC(=O)Nc1cccn(C)c1=O	-9.59
O=S(=O)(CCc1ccccc1Cl)CC(O)CO (centres undefined)	10.7
CC(C)C(=O)N1CCN(S(C)(=O)=O)CC2(CC(=O)N(C)C2)C1 (centres undefined)	8.91
Cc1nc(C)n(CC(C)C(=O)N2CCC(NS(C)(=O)=O)CC2)n1 (centres undefined)	-4.4
COc1cc(NC2CCCN(c3ncccn3)C2)cc(OC)c1 (centres undefined)	-16
CC(C)CCC1=NC2(CCN(C(=O)N3CCN(C)CC3)CC2)C(=O)N1	-6.08
CNC(=O)[C@@H]1C[C@H](n2cc(-c3ccc(CN4CC=CC4)cc3)nn2)CN1	3.46
O=C1CCCN1CC1CCCCN1C(=O)Nc1cccc(F)c1 (centres undefined)	-1.8
COc1ccccc1NC(=O)NCC(O)(c1ccccc1)C1CC1 (centres undefined)	-19.5
CN1CCCC(C(=O)N2CCC(Oc3ccccn3)CC2)C1 (centres undefined)	-5.15
O=C1CC[C@H]2[C@H](CCN2C(=O)C2CCOCC2)N1Cc1ccncc1	-2.7

SMILES	cytotoxicity at 10 µM [%]
Cc1nc(N2CCOCC2)nc2c1CCN(Cc1cccnc1)CC2	-0.368
CC(C)OCCC(=O)NCC(O)c1c(Cl)cccc1Cl (centres undefined)	-6.93
CCOC(=O)CNc1nc(C(C)(C)C)nc2c1cnn2C	-12.8
COCCC1COC2(CCN(C(=O)C3CCCC3)CC2)C1 (centres undefined)	6.13
CNC(=O)c1sccc1N(C)S(=O)(=O)c1ccc(Cl)cc1	14.7
Cc1nn(C)c(C)c1Cc1nc(N(C)C)no1	7.06
O=C(c1cncc(N2CC[C@@]3(O)CCNC[C@H]3C2)n1)N1CCCC1	-8.19
CC(C)NC(=O)C1CN(C(=O)Nc2cccc(F)c2)CC12CCOCC2 (centres undefined)	-85.8
Cc1ccc(C)c(CN(CC(N)=O)C(C)C)c1	0.477
CC1N(c2cnn(C)c2)C(=O)COC12CCN(Cc1ccco1)CC2 (centres undefined)	1.2
Cc1cc(F)ccc1N1CCCC(Nc2nccn3cnnc23)C1=O (centres undefined)	-6.62
Cc1nc[nH]c1CN(Cc1ccccc1)Cc1nccs1	2.14
Cn1cccc1C(=O)N1C[C@@H]2C[C@@H](c3nnc(C4CC4)o3)O[C@@H]2C1	-112
c1csc(CN2CC[C@H]3O[C@@H](COCC4CC4)CC[C@H]32)c1	-74.8
COCCN(CCOC)C(=O)NC1CCCCC1	-0.655
O=C(N1CCCC1)N1C[C@@H](OCc2cccnc2)[C@H]2OCCC[C@H]21	4.85
Cc1ccc(N2CC[C@@H]3[C@@H]2CCN3C(=O)Cc2ccccc2)nn1	-93.1
CC(C)S(=O)(=O)C(C)C(=O)Nc1ccc2oc(C3CC3)nc2c1 (centres undefined)	1.77
CN(CC1CCCCO1)C(=O)c1ccnc(OC2CCC2)c1 (centres undefined)	-7.63
COc1ccc(CN(C)c2ncc(S(N)(=O)=O)s2)c(OC)c1	-2.03
COCc1cc(CNC(=O)c2cccc3c2OCC3)n[nH]1	8.97
COCc1nc(CNC2CCSCC2)no1	-9.87

SMILES	cytotoxicity at 10 µM [%]
Cc1ccc(C2CCCCCN2C(=O)Nc2cn[nH]c2)o1 (centres undefined)	5.16
Cn1c(CN2CCCC(Cn3cncn3)C2)nc2ccccc21 (centres undefined)	-6.78
CC(=O)N1CCCC2(CN(Cc3ccc(F)cc3)CCO2)C1 (centres undefined)	0.283
COc1ccc(C(C(=O)O)N2CCN(C3CCCC3)CC2)cc1C (centres undefined)	-8.77
CC(=O)c1cnc(NCCN2CCCC(c3ccccc3)C2)nc1C (centres undefined)	-3.44
Cc1ccc(O)c(CN2CCc3nc(-c4cccnc4)nc(O)c3C2)c1	5.19
CCOCC1COCCC12CCN(C(=O)CC1=CCCCC1)CC2 (centres undefined)	2.99
CNC(=O)C1CN(c2ccnc(C)n2)CCN1Cc1ccccc1 (centres undefined)	8.48
O=C(c1ccc(S(=O)(=O)NCC(F)F)cc1)N1C[C@H]2CNC[C@H]2C1	-13
CCn1ncc2c1C(COCC1CC1)CN(C(=O)c1cccs1)C2 (centres undefined)	-7.64
CC(C)CN1CCCn2nc(CNC(=O)c3cccnc3O)cc2C1	-14.4
Cc1cnn(CC2CN(Cc3nc(C4CC4)no3)CCO2)c1 (centres undefined)	-4.26
CCc1c(C)nc2cc(C3CCN(Cc4cccc(F)c4)C3)nn2c1O (centres undefined)	-6.43
CCN(CC)S(=O)(=O)c1ccc(CNC(=O)c2cc(C)on2)cc1	27.4
CC(C)Nc1nc2c(c(NC3CC3)n1)CCN(C1CCOCC1)CC2	12.3
Cc1ccc(-c2noc([C@@H]3C[C@H](NC(=O)NC(C)C)CN3C)n2)cc1	3.31
Cc1noc(-c2cccnc2N(C)Cc2ccc([S+](C)[O-])cc2)n1 (centres undefined)	46
O=C(Nc1nccs1)NC1CCN(Cc2ccccc2)C1 (centres undefined)	-9.93
CC(C)c1cc(NCC2(CO)CCC2)ncn1	4.66
O=C(CSc1ccc(F)c(F)c1)NS(=O)(=O)c1ccc2c(c1)OCCO2	-4.28
COCC(=O)N(C)Cc1nc(N(C)C)ncc1-c1ccncc1	2.42
CC(C)n1ncc2c1NC(=O)C(C#N)C21CCCC1 (centres undefined)	-4.1

SMILES	cytotoxicity at 10 µM [%]
Fc1cc(CN2CCOC3(CCOCC3)C2)ccc1OC(F)F	-11.9
O=C(CN1CCCC(c2ccn[nH]2)C1)Nc1nc2c(s1)CCC2 (centres undefined)	-42.4
Cc1ccccc1N1CC2(CCN(S(=O)(=O)c3ccccc3)C2)CC1=O (centres undefined)	6.24
Cc1nnsc1C(=O)N1CC[C@H](c2ccccc2)[C@@H]2[C@H]1CCCCN2C	-17.6
CC(C)Oc1cc(N2CCC(C(N)=O)CC2)nc(N)n1	2.96
Cc1noc(Cl)c1CCC(=O)N1CCN(c2ccccc2)CC1	-1.37
Cn1cccc1C(=O)NCc1cn2c(n1)CN(Cc1cccnc1)CC2	-113
O=c1[nH]c(N2CC(O)C2)nc2c1cnn2-c1ccccc1	1.92
COCCN1CCCC1c1ccnc(-c2ccccc2)n1 (centres undefined)	1.09
CNC(=O)COc1ccccc1CNC1CCc2nc(C)nn2C1 (centres undefined)	6.56
COc1ccc(N2CCC(N3CCOC(C(F)(F)F)C3)CC2)cc1 (centres undefined)	-20.5
CC(NCc1cnc(N2CCOCC2)s1)c1ccc(Cl)s1 (centres undefined)	-9.02
Cc1ncsc1COC(=O)c1cccc2c1OCCO2	1.37
Cn1cccc1C(=O)N[C@@H]1CN(S(C)(=O)=O)[C@@H]2COC[C@@H]21	14.1
CCc1n[nH]c(C2CN(Cc3nc(C4CC4)no3)CCO2)n1 (centres undefined)	-10.8
CCCc1ncc(CN(C)C2CCCN(CCc3ccccc3)C2)cn1 (centres undefined)	0.301
Cc1cc(C(=O)NC2CCN(C(=O)Nc3cccnc3)CC2)c(C)o1	6.62
Cc1cccc(C(=O)N2CCCN(Cc3cscn3)CC2)c1	-18.1
CCn1cc(CN2C[C@@H]3CCCN3C[C@H]2CCSC)cn1	-25.4
CO[C@@H]1CN(c2ccccc2)S(=O)(=O)[C@@]12CCN(C(C)=O)C2	6.07
O=C(Cc1csc(-c2ccco2)n1)N1CCN(c2nccs2)CC1	-9.26
